For series [1], the species on record is Rattus norvegicus. As to the kind of experiment: Selectivity ratio of Ki for rat brain DOR to Ki for rat brain MOR.
The species named for series [2] is Rattus norvegicus. As to the kind of experiment: Reduction of hyperalgesia in Wistar rat chronic constriction injury model at 1 nmol, it measured 7 days post CCI challenge by cold plate test. It counts as functional, organism-based. In short, it runs like this:
(§1)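 In catheterized male Wistar rats with sciatic CCI, a single i.t. dose in water for injection was given on day 7. Thermal hyperalgesia was measured 30 min later as latency to hind-paw shake on a 5 °C cold plate. Data are %MPE, 6-12 rats/group, ANOVA with Bonferroni.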

For series [3], the species on record is Rattus norvegicus. The series can be described thus: Toxicity in Wistar rat chronic constriction injury model at 9.5 nmol, it measured 7 days post CCI challenge. It counts as organism-based. Conditions: in vivo, icv_or_intrathecal, 168 h.
Series [4] is filed under the species Rattus norvegicus. The series can be described thus: Toxicity in Wistar rat chronic constriction injury model at 1 nmol, it measured 7 days post CCI challenge. The series is classed as organism-based. Conditions: in vivo, icv_or_intrathecal, 168 h.
The species named for series [5] is Rattus norvegicus. The series can be described thus: Antinociceptive activity in Wistar rat at 0.1 to 1 nmol, it after 30 mins by tail flick test. It counts as functional, organism-based. In a few lines: (§2)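 Naive male Wistar rats (250-300 g) with i.t. catheters received a single i.t. injection in water for injection (5 µl plus 10 µl flush), 7 days after catheter implantation. Tail-flick latency to a light-bulb heat stimulus at two-thirds of tail length was read 30 min post-dose (timepoints up to 180 min), with a 9 s cut-off. Data are %MPE = (TL-BL)/(cut-off-BL)×100, 7-12 rats/group, ANOVA with Bonferroni.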
On the technique in general: In hot-plate and tail-flick tests a longer latency is read as antinociception.

Series [6] is filed under the species Rattus norvegicus. The series can be described thus: Antiallodynic effect in Wistar rat chronic constriction injury model at 0.1 to 1 nmol, it measured 7 days post CCI challenge by Von Frey test. It counts as functional, organism-based. In short, it runs like this:
(§3)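 Male Wistar rats (300-350 g) with i.t. catheters (L4-L6) had CCI made by four loose silk ligatures on the right sciatic nerve. On day 7 they received a single i.t. dose in water for injection. Mechanical allodynia was measured 30 min later with an automatic von Frey device (0.5-26 g) on the midplantar hind paw. Data are %MPE, 6-12 rats/group, ANOVA with Bonferroni.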

Series [7] relates to Rattus norvegicus. The series can be described thus: Antiallodynic effect in it dosed Wistar rat measured 7 days post CCI challenge by Von Frey test. It counts as functional. In a few lines:
as §3

Series [8] concerns Rattus norvegicus. As to the kind of experiment: Reduction of hyperalgesia in it dosed Wistar rat measured 7 days post CCI challenge by cold plate test. The series is classed as functional. In short, it runs like this: as §1
For series [9], the species on record is Rattus norvegicus. The series can be described thus: Antiallodynic effect in Wistar rat chronic constriction injury model at 1 nmol, it measured 7 days post CCI challenge by Von Frey test. The series is classed as functional. In a few lines: as §3
Series [10] concerns Rattus norvegicus. As to the kind of experiment: Antinociceptive activity in it dosed Wistar rat after 30 mins by tail flick test. It counts as functional. In short, it runs like this:
as §2

Series [11] has as its system Rattus norvegicus. As to the kind of experiment: Antiallodynic effect in Wistar rat chronic constriction injury model assessed as tolerance to neuropathic pain at 1 nmol, it qd for 6 days administered from 7 days post CCI challenge to day 13 by Von Frey test. It counts as functional, organism-based. In a few lines:
(§4)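 CCI Wistar rats received once-daily i.t. injections (morphine 3.5 nmol, hybrids 1 nmol, in water for injection) from day 7 to day 13 after CCI. Von Frey and 5 °C cold plate tests were run 30 min after each dose. Data are %MPE and AUC, 12-16 rats/group, ANOVA with Bonferroni.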

For series [12], the system named is Rattus norvegicus. The series can be described thus: Antiallodynic effect in Wistar rat chronic constriction injury model assessed as tolerance to neuropathic pain at 1 nmol, it qd for 6 days administered from 7 days post CCI challenge to day 13 by cold plate test. The series is classed as functional, organism-based. In short, it runs like this: as §4
The species entered for series [13] is Rattus norvegicus. The series can be described thus: Antinociceptive activity in Wistar rat at 1 nmol, it after 30 mins by tail flick test. The series is classed as functional. In a few lines: as §2
The subject of series [14] is Rattus norvegicus. As to the kind of experiment: Toxicity in Wistar rat assessed as death at 9.5 nmol, iv. Conditions: in vivo. The series is classed as organism-based.
Series [15] deals with Rattus norvegicus. The series can be described thus: Antiallodynic effect in Wistar rat chronic constriction injury model assessed as cross tolerance developement pretreated with morphine at 3.5 nmol, it qd for 6 days administered from 7 days post CCI challenge to day 13 measured 30 mins post compound challenge by cold plate test. It counts as functional, organism-based. In short, it runs like this: (§5)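 CCI Wistar rats were made tolerant by 6 days of once-daily i.t. dosing (morphine 3.5 nmol or hybrid 1 nmol). On day 13 they received a single i.t. challenge (morphine 3.5 nmol or hybrid 1 nmol) against repeated-vehicle controls. Von Frey and cold plate tests were run 30 min later. Data are %MPE, 6-8 rats/group, ANOVA with Bonferroni.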

For series [16], the species on record is Rattus norvegicus. The series can be described thus: Antinociceptive activity in Wistar rat at 0.1 to 11 nmol, it after 30 mins to 2 hrs by tail flick test. It counts as functional, organism-based.
The species entered for series [17] is Rattus norvegicus. As to the kind of experiment: Antinociceptive activity in Wistar rat at 0.1 nmol, it after 30 mins by tail flick test. It counts as functional. In short, it runs like this: as §2
The species entered for series [18] is Rattus norvegicus. As to the kind of experiment: Toxicity in Wistar rat chronic constriction injury model at 11 nmol, it measured 7 days post CCI challenge. As to conditions: in vivo, icv_or_intrathecal, 168 h. The series is classed as organism-based.
Series [19] concerns Rattus norvegicus. The series can be described thus: Toxicity in Wistar rat assessed as seizures at 9.5 nmol, iv. It counts as organism-based. As to conditions: in vivo.
Series [20] deals with Rattus norvegicus. The series can be described thus: Antiallodynic effect in Wistar rat chronic constriction injury model assessed as cross tolerance developement pretreated with morphine at 3.5 nmol, it qd for 6 days administered from 7 days post CCI challenge to day 13 measured 30 mins post compound challenge by Von Frey test. The series is classed as functional, organism-based. In short, it runs like this: as §5

Activity calls are given as the source filed them.

Consider `Cc1cc(O)cc(C)c1C[C@H](N)C(=O)N[C@H](CCCNC(=N)N)C(=O)N[C@H]1Cc2ccccc2CN(CC(=O)N(C)Cc2cc(C(F)(F)F)cc(C(F)(F)F)c2)C1=O`, for which, in series [1], the Ratio Ki was 25. Besides, the result in [2], in series [5], in series [6], in series [11] and in [12] was Active. Moreover, the figures for the Activity entry in [3] and in [4] were “Toxic” and “Non-toxic”, respectively. The ED50 in series [7] is reported as 1.05 nmol; in [8], 1.14 nmol; in series [10], 1.66 nmol. The MPE in series [9] is reported as 60%; in [13], 30%.
Regarding `Cc1cc(O)cc(C)c1C[C@H](N)C(=O)N[C@H](CCCNC(=N)N)C(=O)N[C@H]1Cc2ccccc2CN(CCC(=O)N(C)Cc2ccccc2)C1=O`, the Activity result in series [14] was “Non-toxic”; in series [18], “Toxic”; in series [19], “Non-toxic”; in [4] it was “Non-toxic”. Further, the result in [15] and in [20] was inactive. In addition, the Ratio Ki in series [1] is 3.5. Further, the result in series [2], in series [16], in [6], in series [11] and in [12] was Active. Moreover, the values for the MPE in [17], in series [9] and in [13] were 8.9%, 80% and 30%, respectively. The ED50 in series [7] came to 0.24 nmol; in series [8] it was 0.34 nmol; in series [10] it was 2.78 nmol.
